“Also recorded” adds a separate entry of the source. Where no end group is shown, it is not given here.
B1: MyTH4–FERM cassette (protein)
chain: TRWSSAIQNVTDTKAPIDTPTQQLIQDIKENCLNSDVVEQIYKRNPILRYTHHPLHSPLLPLPYGDINLNLLKDKGYTTLQDEAIKIFNSLQQLESMSDPIPIIQGILQTGHDLRPLRDELYCQLIKQTNKVPHPGSVGNLYSWQILTCLSCTFLPSRGILKYLKFHLKRIREQFPGSEMEKYALFTYESLKKTKCREFVPSRDEIEALIHRQEMTSTVYCHGGGSCKITINSHTTAGEVVEKLIRGLAMEDSRNMFALFEYNGHVDKAIESRTVVADVLAKFEKLAATSEVGDLPWKFYFKLYCFLDTDNVPKDSVEFAFMFEQAHEAVIHGHHPAPEENLQVLAALRLQYLQGDYTLHAAIPPLEEVYSLQRLKARISQSTKTFSFRTGSVVRQKVEEEQMLDMWIKEEVSSARASIIDKWRKFQGMNQEQAMAKYMALIKEWPGYGSTLFDVECKEGGFPQELWLGVSADAVSVYKRGEGRPLEVFQYEHILSFGAPLANTYKIVVDERELLFETSEVVDVAKLMKAYISMIVKKRYSTTRSASSQGSSR
modifications: left off: His6, N-terminal, cleaved

Columns and labels:
[1] = system: myosin-X MyTH4–FERM cassette / microtubules; assay: Competition microtubule co-sedimentation of MyTH4–FERM cassette; assay type: binding, human; conditions: Myo-X 4 μM; integrin β5 peptide 0, 4, 20 and 40 μM; three independent measurements
[2] = system: myosin-X MyTH4–FERM cassette; assay: Pull-down with GST-fused integrin β5 cytoplasmic tail; assay type: binding, human; conditions: GST-fused integrin β5 (743–799), Myo-X 10 μM
How it was run: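 MyTH4–FERM cassette (10 μM) was pulled down on glutathione-Sepharose at 4°C by GST-fused human integrin β5 cytoplasmic tail (743–799), with DCC P3 peptide at 0, 10, 50 or 100 μM. Eluates were run on SDS–PAGE. Bound cassette was expressed relative to the no-DCC sample, from three independent measurements.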

[3] = system: myosin-X MyTH4–FERM cassette; assay: Pull-down with GST-fused C-terminal tail peptides of α- and β-tubulins; assay type: binding, human; conditions: SDS–PAGE
How it was run: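 Purified MyTH4–FERM cassette was mixed with GST-fused α1A-tubulin (399–451) or β2B-tubulin (390–445) tail peptide in 20 mM Tris–HCl pH 8.0, 50 mM NaCl, 1 mM DTT at 4°C for 30 min. Glutathione-Sepharose was then added for 10 min at 4°C, with five washes. Elution used 20 mM glutathione in 50 mM Tris–HCl pH 8.0 with 150 mM NaCl, then SDS–PAGE.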

DCC = conditions: yeast two-hybrid; ref Zhu et al, 2007; cited from earlier work
[4] = Analytical ultracentrifugation; assay type: physicochemical; conditions: AUC, mono-modal peak
How it was run: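 Sedimentation velocity at 20°C and 25 000 r.p.m. Purified protein was in 20 mM Tris (pH 8.5), 150 mM NaCl and 5 mM DTT, at 1 mg/ml (14 μM). Sedimentation data were fitted to obtain the species distribution.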

[5] = system: C-terminal acidic tail peptide of β2B-tubulin; assay: Pull-down of wild-type and mutated MyTH4–FERM cassettes with GST-tubulin tail; assay type: binding; conditions: SDS–PAGE
How it was run: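 Human myosin-X MyTH4–FERM cassette (wild type or site-directed mutants) was expressed in E. coli BL21Star(DE3) at 20°C with 0.1 mM IPTG. It was Ni-NTA purified, then His-tag cleaved with HRV3C, then run over cation exchange and gel filtration. GST bait was human DCC 1390–1447 or β2B-tubulin 390–445. Cassette and bait were mixed with glutathione-Sepharose at 4°C, washed, and eluates resolved by SDS–PAGE.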

[6] = system: myosin-X MyTH4–FERM cassette; assay: Gel filtration and AUC of cassette–DCC P3 complex; assay type: binding, human; conditions: through the MyTH4–FERM cassette
microtubules = conditions: ref Weber et al, 2004; cited from earlier work

Row | Molecule | interference with microtubule binding by integrin β5 [1] | binding of integrin β5 cytoplasmic peptide [2] | binding to α- and β-tubulin acidic tails [3] | DCC binding in two-hybrid assay (DCC) | association state in solution [4] | binding to β2B-tubulin C-terminal tail peptide [5] | cargo-mediated dimerization of myosin-X [6] | microtubule association (microtubules)
1 | integrin β5 cytoplasmic peptide: integrin β5 cytoplasmic tail (residues 743–799) ({GST}-KLLVTIHDRREFAKFQSERSRARYEMASNPLYRKPISTHTVDFTFNKFNKSYNGTVD; not fully specified) | interfere with microtubule binding | showed binding | – | – | – | – | – | –
2 | B1 | – | – | binds both α- and β-tubulin acidic tails | sufficient for DCC and neogenin binding; also recorded: full DCC-binding affinity | monomer | shows binding | no cargo-mediated dimerization was observed | sufficient to confer microtubule association

— publication PMC3155308 (The EMBO Journal, 2011)
